Key:
[1] = system: E/P-selectin on activated HUVECs; assay: Competitive inhibition of FITC-labeled QA-NP binding to activated HUVECs; assay type: cell-based, human; conditions: 30 min pre-incubation; flow cytometry
In short: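 HUVECs (passage 4, EGM-2, on rat-tail collagen I) were activated with 10 ng/mL TNF-α for 4 h. Free ligand, anti-E-selectin or anti-P-selectin antibody, or unlabeled nanoparticles were pre-incubated for 30 min. FITC-labeled particles (0.2 mg/mL) were then added for 2 h at 37 °C. Cells were washed twice with PBS, trypsinized, resuspended in cold PBS, and read for FL-1 fluorescence (488/525 nm).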

[2] = system: HUVECs; assay: Cytotoxicity of QA-NH2 on HUVECs; assay type: cell-based, human; conditions: 1 nM to 1 mM, 24 h, MTT
In short: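 HUVECs were seeded at 10,000 cells per well on rat-tail collagen I; one group was pre-activated with 10 ng/mL TNF-α for 4 h. Test compound was added at 1 nM to 1 mM for 24 h. MTT (75 μg) was then added for 4 h, formazan was dissolved in 50% DMF/20% SDS at pH 5, and absorbance was read at 562 nm.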

[3] = system: subcutaneous MDA-MB-231 tumor xenografts; assay: Whole body and ex vivo fluorescence imaging of NP distribution; assay type: in vivo, female athymic nude mice; conditions: ICG-labeled, tail vein, imaged over 24 h

SMILES	QA-NP binding to activated HUVECs after pre-treatment with competitor [1]	effect on HUVEC proliferation [2]	tumor fluorescence in whole body imaging [3]
Nc1cc(NC(=O)[C@]2(O)C[C@@H](O)[C@@H](O)[C@H](O)C2)cc(C(=O)O)c1 [QA-NH2, 3-amino-5-((1S,3R,4S,5R)-1,3,4,5-tetrahydroxycyclohexane-1-carboxamido)benzoic acid]	reduced	no adverse effects	–
CC1(C)C(/C=C/C=C/C=C/C=C2\N(CCCCS(=O)(=O)O)c3ccc4ccccc4c3C2(C)C)=[N+](CCCCS(=O)(=O)[O-])c2ccc3ccccc3c21 [free ICG, indocyanine green]	–	–	did not show fluorescence in tumors at all time points
